An excerpt weighted towards active compounds, which were near 2.3% of everything screened.
PLC-beta3 inh: human PLC-beta3 inhibitors, primary screen, biochemical, fluorescence | 1-phosphatidylinositol 4,5-bisphosphate phosphodiesterase beta-3 (Homo sapiens), Q01970 | Purified PLC-beta3, fluorogenic substrate | inhibition, % at 12.2 µM | 370,000 compounds, 0.18% hits | AID 720704, 2013; in the data active = inhibition above about 11%;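 also: 0% = median of compound wells on plate and 100% = full blocker control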
Target sequence (Q01970 whole entry, looked up): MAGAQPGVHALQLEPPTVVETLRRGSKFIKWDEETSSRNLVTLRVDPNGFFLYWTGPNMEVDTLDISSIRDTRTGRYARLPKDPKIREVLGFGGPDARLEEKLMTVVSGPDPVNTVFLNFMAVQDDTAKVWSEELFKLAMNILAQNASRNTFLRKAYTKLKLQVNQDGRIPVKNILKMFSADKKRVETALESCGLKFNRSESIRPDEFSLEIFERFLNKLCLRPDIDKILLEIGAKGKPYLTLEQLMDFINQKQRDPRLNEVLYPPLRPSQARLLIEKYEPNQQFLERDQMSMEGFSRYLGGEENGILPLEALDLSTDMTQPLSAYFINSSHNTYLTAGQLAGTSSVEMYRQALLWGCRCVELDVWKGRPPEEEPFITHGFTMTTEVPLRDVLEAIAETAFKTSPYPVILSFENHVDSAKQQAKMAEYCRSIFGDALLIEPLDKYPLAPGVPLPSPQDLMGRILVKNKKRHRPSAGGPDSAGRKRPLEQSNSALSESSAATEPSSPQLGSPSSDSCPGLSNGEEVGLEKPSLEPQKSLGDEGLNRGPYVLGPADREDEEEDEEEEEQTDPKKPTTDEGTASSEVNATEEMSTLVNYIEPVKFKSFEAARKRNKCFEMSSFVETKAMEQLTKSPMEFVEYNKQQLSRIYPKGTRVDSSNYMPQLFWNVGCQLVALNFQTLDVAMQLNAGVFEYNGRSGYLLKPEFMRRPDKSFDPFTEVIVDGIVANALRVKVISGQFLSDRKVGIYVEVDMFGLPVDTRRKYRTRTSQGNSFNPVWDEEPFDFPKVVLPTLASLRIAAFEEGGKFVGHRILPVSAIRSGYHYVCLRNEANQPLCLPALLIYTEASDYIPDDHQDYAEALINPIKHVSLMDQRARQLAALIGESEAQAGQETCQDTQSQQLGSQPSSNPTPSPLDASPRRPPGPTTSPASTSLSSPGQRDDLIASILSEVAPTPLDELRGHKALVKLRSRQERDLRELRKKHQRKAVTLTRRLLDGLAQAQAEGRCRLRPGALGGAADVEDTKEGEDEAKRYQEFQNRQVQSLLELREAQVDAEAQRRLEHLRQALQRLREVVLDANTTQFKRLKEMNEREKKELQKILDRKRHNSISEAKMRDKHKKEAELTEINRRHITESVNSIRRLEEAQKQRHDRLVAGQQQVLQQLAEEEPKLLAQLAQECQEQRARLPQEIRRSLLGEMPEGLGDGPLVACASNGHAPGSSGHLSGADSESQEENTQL
ADAM10 inh: human ADAM10 inhibitors, primary screen, biochemical, QFRET, HTS. Disintegrin and metalloproteinase domain-containing protein 10 (Homo sapiens), O14672. recombinant ADAM10, EDANS/DABCYL FRET peptide cleavage, 3 h. inhibition, % at 7 µM. 370,000 compounds, 0.62% hits;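 active = inhibition above a per-campaign cutoff equal to the mean of compounds falling between control-based bounds plus 3 SD, cut at about 20% in these data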;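 also: 0% = DMSO wells while the 100% control is not disclosed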
ADAM17 inh: ADAM17 inhibitors, primary screen, biochemical, QFRET; recombinant ADAM17, EDANS/DABCYL FRET peptide cleavage; 370,000 compounds, 0.83% hits; inhibition, % at 6.95 µM;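 active = inhibition above the mean of compounds lying between control limits plus 3 SD, set per campaign, cut at about 8.5% in these data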;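 also: 0% = DMSO-only wells as the low control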
PLC-gamma1 inh: PLC-gamma1 enzyme inhibitors, primary screen, biochemical, fluorescence, purified enzyme; inhibition, % at 12.2 µM; 1-phosphatidylinositol 4,5-bisphosphate phosphodiesterase gamma-1 (Homo sapiens), P19174; fluorogenic substrate; 370,000 compounds, 0.84% hits; in the data active = inhibition above about 9.5%
Tb MetRS inh: T. brucei MetRS inhibitors, primary screen, biochemical, luminescence | purified T. brucei MetRS, ATP depletion, Kinase-Glo luminescence | inhibition, % at 11.9 µM | 360,000 compounds, 0.4% hits;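 active = inhibition above a per-plate cutoff of the control wells' mean inhibition plus 3 SD, cut at about 5.5% in these data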;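 also: 0% = DMSO wells median and 100% = median of wells with control inhibitor compound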
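Dosing: 11.9 µM compound single dose, 0.9% DMSO; Assay system: purified T. brucei MetRS enzyme; Measured by: Kinase-Glo luciferase luminescence reporting remaining unconsumed ATP; Schedule: 15 min plus 2 h at 25 °C.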
Tb MetRS conf: T. brucei MetRS inhibitors, confirmation, biochemical, luminescence; 1,400 compounds, 93% hits; T. brucei MetRS enzyme, luminescence (ATP depletion); AID 624412, 2012; inhibition, % at 11.9 µM; shares compounds with Tb MetRS inh; in the data active = inhibition above about 7%
Jurkat cytotox: Jurkat T cell cytotoxicity, cytotoxicity control for T. brucei MetRS inhibitor project, luminescence, high throughput | shares compounds with Tb MetRS inh | 1,400 compounds, 12% hits | inhibition, % at 8.3 µM | Jurkat cells viability, ATP luminescence; in the data active = inhibition above about 15%;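 also: 0% = vehicle and 100% = reference inhibitor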
Tb MetRS inh FP: T. brucei MetRS inhibitors, orthogonal assay for T. brucei MetRS inhibitor project, biochemical, fluorescence polarization. AID 651607, 2012. shares compounds with Tb MetRS inh. 1,400 compounds, 44% hits. inhibition, % at 11.9 µM. purified T. brucei MetRS; in the data active = inhibition above about 17%;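 also: 0% = vehicle wells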
Active calls of the source: *; . = no result shown; ! = a repeat was not active.

SMILES	PLC-beta3 inh	ADAM10 inh	ADAM17 inh	PLC-gamma1 inh	Tb MetRS inh	Tb MetRS conf	Jurkat cytotox	Tb MetRS inh FP
Cc1ccc(NC(=O)CN(C)C(=O)c2ccc(Cl)c([N+](=O)[O-])c2)cc1	1	2	-5	-1	36*	58*	1	37*
CC(C)CC1NC(=O)N(CCCCN2C(=O)c3ccccc3C2=O)C1=O (configuration not stated)	0	-3	-3	1	8.8*	2	2	-3
CCC(=O)N(NC1=NS(=O)(=O)c2ccccc21)S(=O)(=O)c1ccc(C)cc1	-7	-1	-2	-3	0	.	.	.
CCn1c(COc2ccc(C)cc2)nnc1SCc1nc2ccccc2[nH]1	-9	-3	-3	-3	15*	20*	11	7
C[C@H](CO)N1C[C@H](C)[C@H](CN(C)C(=O)Nc2cccc(Oc3ccccn3)c2)OCc2cnnn2CCCC1=O	3	-3	-2	-1	0	.	.	.
COc1cccc(-n2c(SC)nnc2-c2c[nH]c3ccccc23)c1	4	2	1	-1	13*	22*	8	13
Cc1cccc(NC(=O)CSc2nnc(-c3ccc(S(=O)(=O)N4CCCC4)cc3)o2)c1	.	.	.	.	-1	.	.	.
Cc1ccc(C)c(NC(=O)CN(C)C(=O)c2ccc(-c3ccc(Cl)cc3)o2)c1	0	-6	-3	-3	-1	.	.	.
COC(=O)c1nnn(CC(=O)NC(=O)Nc2ccccc2)c1C(=O)OC	1	5	-3	-1	6.2*	15*	-7	3
COc1ccc(CC2=CC(=O)c3ccccc3C2=O)cc1	-28	-3	0	-15	-2	.	.	.
CSc1ccc(/C=N/NC(=O)CNc2cccc3ccccc23)cc1	-68	-252	-71	-53	0	.	.	.
Cc1nnc(Nc2ccc(C(=O)O)cc2)[nH]c1=O	3	-3	1	-1	6.8*	14*	0	3
Oc1c(Cl)cc(Cl)cc1CNc1nc2ccccc2[nH]1	-10	9	4	-1	93*	108*	0	102*
CCOC(=O)c1ccc(NC(=O)Cn2nc(C)c3ccccc3c2=O)cc1	-13	6	1	4	-2	.	.	.
O=C1CC(SCc2nc3ccccc3[nH]2)C(=O)N1c1ccc(F)c(Cl)c1 (configuration not stated)	-157	-89	-21	-135	29*	21*	7	6
Cc1nc(NCCC(C)C)c2nnn(Cc3ccccc3)c2n1	-8	8	-2	2	7.3*	2	2	9
Cc1ccc(S(=O)(=O)N2CCN(C(=O)COC(=O)COc3ccc(Cl)cc3)CC2)c(C)c1	3	-9	6	13*	-1	.	.	.
N#C/C(=C(/O)CCl)c1nnc2n1CCCCC2	-7	1	-4	0	-1	.	.	.
O=S(=O)(c1ccc(Cl)cc1)N1CCCc2ccccc21	-5	6	3	1	0	.	.	.
Nc1ncnc2nc(SCC(=O)Nc3cccc(C(F)(F)F)c3)[nH]c12	-8	-5	-2	-3	33*	57*	-3	28*
COc1ccc(C(C(=O)N(C)C2CCCC2)N(Cc2ccc(F)cc2)C(=O)c2ncn[nH]2)cc1OC (configuration not stated)	-2	-13	-4	-1	.	.	.	.
O=C(C[C@H]1C(=O)N(Cc2cccnc2)C[C@@H]1Cc1ccccc1)Nc1ccccc1	1	2	3	-2	0	.	.	.

From PubChem
